Results published in ChEMBL document CHEMBL1131483, “Discovery of novel pyridinopolyamines with potent antimicrobial activity: deconvolution of mixtures synthesized by solution-phase combinatorial chemistry” (1998).
Values after ≈ are worked out from the molar mass of the structure shown.

Assays:
Assay type in all cases: functional
Candida albicans = test: Minimum inhibitory concentration of Candida albicans growth.
How it was run: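 Candida albicans ATCC 10231 in YM broth at 22 °C. Overnight culture added to sample in 4% DMSO in water, about 1 × 10^5 cells/well, 150 μL, duplicate. Growth scored visually at 48 h. MIC is reported as a concentration range: full inhibition at the upper value, viable cells at the lower. Amphotericin B was the positive control.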

Escherichia coli [1] = test: (§1) Minimum inhibitory concentration of Escherichia coli growth.
Streptococcus pyogenes [2] = test: Minimum inhibitory concentration of Streptococcus pyogenes growth.
How it was run: (§2)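 Streptococcus pyogenes in Todd-Hewitt broth at 37 °C. The tier II strain is ATCC 49399. Overnight culture at about 1 × 10^7 cells/well, sample in 4% DMSO in water, duplicate. Percent growth versus a no-compound well by A595 at 24 h. MIC is a concentration range: full inhibition at the upper value, growth at the lower. Ampicillin and tetracycline were controls.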

Proteus vulgaris = test: Minimum inhibitory concentration of Proteus vulgaris growth.
How it was run: (§3)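 Broth-microdilution at 37 °C. Strains and media: E. faecalis ATCC 29212 in Todd-Hewitt, K. pneumoniae ATCC 13883 and P. vulgaris ATCC 8427 in nutrient broth, S. aureus ATCC 25923 in trypticase soy broth. About 1 × 10^7 cells/well, sample in 4% DMSO in water, duplicate. A595 read at 24 h versus a no-compound well. MIC is reported as a range. Ampicillin and tetracycline were controls.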

Pseudomonas aeruginosa = test: Minimum inhibitory concentration of Pseudomonas aeruginosa growth.
How it was run: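 Pseudomonas aeruginosa ATCC 27853 in nutrient broth at 37 °C. About 1 × 10^7 cells/well, sample in 4% DMSO in water, 150 μL, duplicate. Growth relative to an untreated well was read at A595 after 24 h. MIC is given as a range, complete inhibition at the higher concentration. Ciprofloxacin was the positive control.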

Streptococcus pyogenes [3] = test: Minimum inhibitory concentration of Streptococcus pyogenes (wt) growth.; how it was run: as §2
Klebsiella pneumoniae = test: Minimum inhibitory concentration of Klebsiella pneumoniae growth.; how it was run: as §3
Staphylococcus aureus = test: Minimum inhibitory concentration of Staphylococcus aureus growth.; how it was run: as §3
Enterococcus faecalis = test: Minimum inhibitory concentration of Enterococcus faecalis growth.; how it was run: as §3
Escherichia coli [4] = test: as §1; remark: listed apart in the source
[5] = Escherichia coli, read-out: MIC
[6] = Streptococcus pyogenes, read-out: MIC

SMILES	MIC (Candida albicans; Candida albicans)	MIC (Escherichia coli [1]; [5])	MIC (Streptococcus pyogenes [2]; [6])	MIC (Proteus vulgaris)	MIC (Pseudomonas aeruginosa)	MIC (Streptococcus pyogenes [3])	MIC (Klebsiella pneumoniae)	MIC (Staphylococcus aureus)	MIC (Enterococcus faecalis)	MIC (Escherichia coli [4])	MIC (Candida albicans)	MIC (Escherichia coli [1])	MIC (Streptococcus pyogenes [2])
NCc1cccc(CNCCNCCCO)n1	> 100 µM	> 100 µM	> 100 µM										
COC(=O)c1cccc(CN(CCNCCCO)Cc2cccc(CN(Cc3cccc(C(=O)OC)c3)Cc3cccc(C(=O)OC)c3)n2)c1	50 µM (≈ 34.1 µg/mL)	20 µM (≈ 13.7 µg/mL)	10 µM (≈ 6.83 µg/mL)			12 µM (≈ 8.19 µg/mL)		25 µM (≈ 17.1 µg/mL)	> 100 µM	25 µM (≈ 17.1 µg/mL)			
OCCCN(CCN(Cc1ccccc1)Cc1cccc(CN(Cc2ccccc2)Cc2ccccc2)n1)Cc1ccccc1	5 µM (≈ 2.99 µg/mL)	25 µM (≈ 15 µg/mL)	25 µM (≈ 15 µg/mL)										
OCCCNCCN(Cc1cccc(C(F)(F)F)c1)Cc1cccc(CN(Cc2ccccc2)Cc2cccc(C(F)(F)F)c2)n1	> 100 µM	3 µM (≈ 1.93 µg/mL)	3 µM (≈ 1.93 µg/mL)	> 100 µM	> 100 µM	12 µM (≈ 7.74 µg/mL)	50 µM (≈ 32.2 µg/mL)	25 µM (≈ 16.1 µg/mL)	12 µM (≈ 7.74 µg/mL)	> 100 µM			
OCCCNCCN(Cc1cccc(F)c1)Cc1cccc(CN(Cc2cccc(F)c2)Cc2cccc(F)c2)n1	50 µM (≈ 28.1 µg/mL)	5 µM (≈ 2.81 µg/mL)	5 µM (≈ 2.81 µg/mL)			6 µM (≈ 3.38 µg/mL)		12 µM (≈ 6.75 µg/mL)	25 µM (≈ 14.1 µg/mL)	12 µM (≈ 6.75 µg/mL)			
O=[N+]([O-])c1cccc(CN(CCNCCCO)Cc2cccc(CN(Cc3cccc([N+](=O)[O-])c3)Cc3cccc([N+](=O)[O-])c3)n2)c1	> 100 µM	10 µM (≈ 6.44 µg/mL)	5 µM (≈ 3.22 µg/mL)	> 100 µM	> 100 µM	12 µM (≈ 7.72 µg/mL)	> 100 µM	12 µM (≈ 7.72 µg/mL)	> 100 µM	> 100 µM			
OCCCNCCN(Cc1ccccc1)Cc1cccc(CN(Cc2ccccc2)Cc2ccccc2)n1	50 µM (≈ 25.4 µg/mL)	10 µM (≈ 5.09 µg/mL)	5 µM (≈ 2.54 µg/mL)	50 µM (≈ 25.4 µg/mL)	50 µM (≈ 25.4 µg/mL)	6 µM (≈ 3.05 µg/mL)	50 µM (≈ 25.4 µg/mL)	25 µM (≈ 12.7 µg/mL)	12 µM (≈ 6.1 µg/mL)	12 µM (≈ 6.1 µg/mL)			
OCCCNCCN(Cc1cccc(C(F)(F)F)c1)Cc1cccc(CN(Cc2cccc(C(F)(F)F)c2)Cc2cccc(C(F)(F)F)c2)n1	> 100 µM	5 µM (≈ 3.56 µg/mL)	5 µM (≈ 3.56 µg/mL)	> 100 µM	> 100 µM	12 µM (≈ 8.55 µg/mL)	> 100 µM	6 µM (≈ 4.28 µg/mL)	> 100 µM	> 100 µM			
Cc1cccc(CN(CCNCCCO)Cc2cccc(CN(Cc3cccc(C)c3)Cc3cccc(C)c3)n2)c1	12 µM (≈ 6.61 µg/mL)	5 µM (≈ 2.75 µg/mL)	5 µM (≈ 2.75 µg/mL)	> 100 µM	> 100 µM	6 µM (≈ 3.3 µg/mL)	> 100 µM	6 µM (≈ 3.3 µg/mL)	6 µM (≈ 3.3 µg/mL)	6 µM (≈ 3.3 µg/mL)			

Now from value to compound:

MIC (Candida albicans; Candida albicans)	MIC (Escherichia coli [1]; [5])	MIC (Streptococcus pyogenes [2]; [6])	MIC (Proteus vulgaris)	MIC (Pseudomonas aeruginosa)	MIC (Streptococcus pyogenes [3])	MIC (Klebsiella pneumoniae)	MIC (Staphylococcus aureus)	MIC (Enterococcus faecalis)	MIC (Escherichia coli [4])	MIC (Candida albicans)	MIC (Escherichia coli [1])	MIC (Streptococcus pyogenes [2])	SMILES
> 100 µM	6 µM (≈ 3.98 µg/mL)	6 µM (≈ 3.98 µg/mL)	> 100 µM	> 100 µM	6 µM (≈ 3.98 µg/mL)	> 100 µM	12 µM (≈ 7.95 µg/mL)	6 µM (≈ 3.98 µg/mL)	> 100 µM				OCCCNCCN(Cc1cccc(C(F)(F)F)c1)Cc1cccc(CN(Cc2cccc(F)c2)Cc2cccc(C(F)(F)F)c2)n1
< 12.5 µM	25 µM (≈ 15.1 µg/mL)	5 µM (≈ 3.02 µg/mL)	> 100 µM	> 100 µM	6 µM (≈ 3.63 µg/mL)	12 µM (≈ 7.26 µg/mL)	6 µM (≈ 3.63 µg/mL)	6 µM (≈ 3.63 µg/mL)	> 100 µM				Cc1cccc(CN(CCNCCCO)Cc2cccc(CN(Cc3cccc(C)c3)Cc3cccc(C(F)(F)F)c3)n2)c1
> 100 µM	25 µM (≈ 16.5 µg/mL)	5 µM (≈ 3.29 µg/mL)	> 100 µM	> 100 µM	6 µM (≈ 3.95 µg/mL)	> 100 µM	12 µM (≈ 7.9 µg/mL)	6 µM (≈ 3.95 µg/mL)	> 100 µM				Cc1cccc(CN(CCNCCCO)Cc2cccc(CN(Cc3cccc(C(F)(F)F)c3)Cc3cccc(C(F)(F)F)c3)n2)c1
50 µM (≈ 31.8 µg/mL)	25 µM (≈ 15.9 µg/mL)	5 µM (≈ 3.18 µg/mL)	> 100 µM	> 100 µM	6 µM (≈ 3.81 µg/mL)	> 100 µM	6 µM (≈ 3.81 µg/mL)	6 µM (≈ 3.81 µg/mL)	> 100 µM				Cc1cccc(CN(CCNCCCO)Cc2cccc(CN(Cc3cccc([N+](=O)[O-])c3)Cc3cccc(C(F)(F)F)c3)n2)c1
< 12.5 µM	25 µM (≈ 16.2 µg/mL)	5 µM (≈ 3.24 µg/mL)	> 100 µM	> 100 µM	6 µM (≈ 3.89 µg/mL)	> 100 µM	12 µM (≈ 7.79 µg/mL)	6 µM (≈ 3.89 µg/mL)	> 100 µM				COC(=O)c1cccc(CN(Cc2cccc(C(F)(F)F)c2)Cc2cccc(CN(CCNCCCO)Cc3cccc(C)c3)n2)c1
> 100 µM	3 µM (≈ 1.98 µg/mL)	3 µM (≈ 1.98 µg/mL)	> 100 µM	> 100 µM	6 µM (≈ 3.95 µg/mL)	100 µM (≈ 65.9 µg/mL)	12 µM (≈ 7.9 µg/mL)	6 µM (≈ 3.95 µg/mL)	> 100 µM				Cc1cccc(CN(Cc2cccc(C(F)(F)F)c2)Cc2cccc(CN(CCNCCCO)Cc3cccc(C(F)(F)F)c3)n2)c1
> 100 µM	6 µM (≈ 4.22 µg/mL)	3 µM (≈ 2.11 µg/mL)	> 100 µM	> 100 µM	6 µM (≈ 4.22 µg/mL)	> 100 µM	12 µM (≈ 8.43 µg/mL)	6 µM (≈ 4.22 µg/mL)	> 100 µM				COC(=O)c1cccc(CN(Cc2cccc(C(F)(F)F)c2)Cc2cccc(CN(CCNCCCO)Cc3cccc(C(F)(F)F)c3)n2)c1
< 12.5 µM	5 µM (≈ 3.04 µg/mL)	5 µM (≈ 3.04 µg/mL)	> 100 µM	> 100 µM	6 µM (≈ 3.65 µg/mL)	25 µM (≈ 15.2 µg/mL)	6 µM (≈ 3.65 µg/mL)	6 µM (≈ 3.65 µg/mL)	> 100 µM				Cc1cccc(CN(CCNCCCO)Cc2cccc(CN(Cc3cccc(F)c3)Cc3cccc(C(F)(F)F)c3)n2)c1
> 100 µM	6 µM (≈ 4.14 µg/mL)	3 µM (≈ 2.07 µg/mL)	> 100 µM	> 100 µM	6 µM (≈ 4.14 µg/mL)	> 100 µM	6 µM (≈ 4.14 µg/mL)	6 µM (≈ 4.14 µg/mL)	> 100 µM	> 100 µM	5 µM (≈ 3.45 µg/mL)	5 µM (≈ 3.45 µg/mL)	O=[N+]([O-])c1cccc(CN(Cc2cccc(C(F)(F)F)c2)Cc2cccc(CN(CCNCCCO)Cc3cccc(C(F)(F)F)c3)n2)c1
< 12.5 µM	5 µM (≈ 2.95 µg/mL)	5 µM (≈ 2.95 µg/mL)	> 100 µM	> 100 µM	6 µM (≈ 3.54 µg/mL)	12 µM (≈ 7.09 µg/mL)	6 µM (≈ 3.54 µg/mL)	6 µM (≈ 3.54 µg/mL)	25 µM (≈ 14.8 µg/mL)				Cc1cccc(CN(CCNCCCO)Cc2cccc(CN(Cc3ccccc3)Cc3cccc(C(F)(F)F)c3)n2)c1
